A selection: hits, their analogues and other compounds. The true share with any hit is near 8.8%.
S1P3 ag: activates the human S1P3 receptor; Q99500; S1P3 NFAT-BLA reporter cells, agonism, FRET ratio; relative to 1 µM S1P, basal subtracted; activation, % at 4.5 µM; 60,000 tested, 0.1% active; AID 373;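 active = activation above the screen-wide mean plus 3 SD, cut at about 4.5% in these data, passing the limit was not always enough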
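Assay system: stable CHO line with human S1P3, Gα16, NFAT-BLA reporter; Detection: FRET β-lactamase substrate fluorescence, excitation 405 nm, 460/535 nm emission ratio, background-subtracted; Read-out: percent activation versus median 1 µM S1P response, basal-subtracted, per plate; Incubation: cells plated overnight, compound 4 h 37 °C, substrate 2 h RT.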
M1 ag: M1 muscarinic receptor agonism. AID 626. 64,000 tested, 3% active. B-score at 10 µM. CHO-M1 cells, Fluo-4 calcium fluorescence, agonist mode; hits give high values;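 active = fluorescence rise, raw or as B-score row- and column-corrected plate score, outside the 99.7% band of its plate's samples, either direction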
SF-1 act: activators of human nuclear receptor SF-1. CHO-K1 Gal4-SF-1 LBD luciferase reporter; % increase over DMSO SF-1-specific signal. 65,000 tested, 1.9% active. activation, % at 10 µM;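 active = activation above the mean activation of all tested compounds plus 3 SD, cut at about 50% in these data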
Target sequence (Q13285 whole entry, looked up, the tested form may be a part): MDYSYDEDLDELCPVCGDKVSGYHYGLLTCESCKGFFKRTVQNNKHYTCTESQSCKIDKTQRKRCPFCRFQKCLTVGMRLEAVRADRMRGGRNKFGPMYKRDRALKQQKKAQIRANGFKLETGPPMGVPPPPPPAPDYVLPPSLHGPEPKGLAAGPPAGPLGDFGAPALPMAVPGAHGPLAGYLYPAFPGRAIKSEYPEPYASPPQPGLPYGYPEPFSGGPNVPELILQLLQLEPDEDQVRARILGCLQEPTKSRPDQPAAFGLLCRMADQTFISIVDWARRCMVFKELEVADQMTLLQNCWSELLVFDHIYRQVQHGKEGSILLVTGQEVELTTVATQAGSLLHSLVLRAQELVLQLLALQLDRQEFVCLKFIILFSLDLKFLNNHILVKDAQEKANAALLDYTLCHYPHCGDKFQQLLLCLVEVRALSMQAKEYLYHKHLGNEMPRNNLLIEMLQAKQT
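System: CHO-K1 cells with Gal4–hSF-1 LBD chimera plus Gal4-driven luciferase; quantity: 4,000 CHO-K1 cells per well; compound: one dose, 10 µM compound, 1% DMSO; times: 20 h compound treatment, 37 °C; measured by: SteadyLite luciferase luminescence; read-out: percent activation versus DMSO; benchmarks: DMSO and mock-transfected background; replicates: one test per compound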
M1 antagonist: M1 muscarinic receptor (rat) antagonism. CHO-M1 cells, Fluo-4 calcium, ACh EC80 antagonist mode; hits give low values. B-score at 10 µM. 64,000 tested, 3.4% active. AID 628;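 active = calcium fluorescence response, raw or row-and-column corrected B-score, differing from the plate sample mean either way at a set confidence level, mostly lower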
RORa activator: RORA (human) activation. P35398. CHO-K1 Gal4-RORA LBD luciferase reporter, luminescence; percent increase over mock-subtracted basal signal. activation, % at 10 µM. 65,000 tested, 1.5% active;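 active = activation above the mean of all tested compounds plus 3 SD, cut at about 49% in these data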;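 note: 0% = DMSO-treated RORA cells and 100% = added signal equal to DMSO minus mock-transfected cells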
S1P1 ag-PAM: agonists and agonism potentiators of human S1P1 receptor; P21453; S1P1 CRE-bla cells, forskolin, beta-lactamase FRET, potentiator mode; S1P1 agonist co-added at EC20, 2 nM; 100% = saturating reference agonist, 0% = basal; activation, % at 9.5 µM; 56,000 tested, 0.57% active;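 active = activation above a cutoff set at the mean activation of all tested compounds plus 3 SD, cut at about 54% in these data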;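 note: forskolin at 4 µM as EC80 and the EC20 agonist is SEW2871; 100% = SEW2871 at its EC100 plus forskolin at EC80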
M1 antag confirm: M1 muscarinic receptor (rat) antagonism, confirmed | shares compounds with M1 antagonist | CHO-M1 cells, Fluo-4 calcium, ACh EC80 antagonism; hits give low values | calcium response (max-min fluorescence) at 10 µM | 1,700 tested, 43% active | AID 677;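 active = calcium response below the same-plate mean of wells given acetylcholine alone at its 80%-effect dose, minus 3 SD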;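 note: raw fluorescence intensity difference in arbitrary instrument units and not normalized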
mGluR4 antag: acts on human mGluR4 in M1 antagonist selectivity test; shares compounds with M1 antagonist; CHO-mGluR4 calcium flux, Fluo-4 fluorescence, glutamate EC80; hits give low values; fluorescence response (max-min) at 10 µM; 1,700 tested, 0.9% active; AID 678;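 active = fluorescence response below the plate's average for near-maximal glutamate wells, less 3 SD of those wells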;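 note: raw unnormalized fluorescence span taken in the window right after glutamate addition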
Numbers without * were called inactive; · = no result given.

SMILES | S1P3 ag | M1 ag | SF-1 act | M1 antagonist | RORa activator | S1P1 ag-PAM | M1 antag confirm | mGluR4 antag
O=C(OCC1CCCN2CCCCC12)c1ccc2c(c1)OCO2 (stereo not given) | 0 | 0.51 | -13 | -4.8* | -13 | -2 | 448 | 196
O=C(NCc1ccc(Cl)cc1)C1CCCN(S(=O)(=O)c2cnc[nH]2)C1 (stereo not given) | 1 | -1.9 | -6 | -0.73 | 11 | -11 | · | ·
COc1ccccc1C(=O)Nc1ccc(N2CCN(S(C)(=O)=O)CC2)cc1 | 0 | -0.027 | 34 | 0.95 | 41 | 4 | · | ·
CC(C)c1nc(SCC(=O)NCc2ccc3c(c2)OCO3)c2c(=O)n(C)c(=O)n(C)c2n1 | -1 | -0.43 | 0 | 0.061 | 0 | 14 | · | ·
COc1ccc(Nc2nc(N)nc(CN3CCC(Cc4ccccc4)CC3)n2)cc1 | -2 | -1.4 | -3 | -10* | -17 | -18 | 319* | 265
Cn1c(SC2C(=O)CC(C)(C)CC2=O)nnc1-c1ccco1 | -1 | 0.03 | -13 | -12* | 17 | -13 | 675 | 199
C=CCOc1ccc(C(=O)N(Cc2ccc(N(C)C)cc2)C2CCS(=O)(=O)C2)cc1 (stereo not given) | -1 | 1.1 | 1 | 0.5 | 14 | -3 | · | ·
Cn1c(=O)n(CC(=O)NC2CCCCC2)c(=O)c2ccccc21 | 0 | -0.27 | 4 | -0.29 | -4 | -17 | · | ·
C=C(C)Cn1c(SCC)nc2ccccc2c1=O | 0 | 0.4 | -11 | -4.1* | -4 | -1 | 566 | 200
CCOC(=O)N1CCC(NC(=O)c2cc3c(-c4ccc(OC)c(OC)c4)nn(C)c3s2)CC1 | -2 | 3.2 | 11 | -0.68 | -2 | 2 | · | ·
COc1ccc(O)c(CN2CCN(C/C=C/c3ccccc3)CC2)c1 | 0 | -2.4 | 4 | -11* | 1 | 0 | 454* | 187
Cc1cc(-n2c(C)cc(C(=O)CN3C(=O)NC4(CCCC4)C3=O)c2C)no1 | 0 | -0.33 | 32 | 0.2 | 0 | -5 | · | ·
CCC(O)CNc1nc(SC)nc2sc3c(c12)CCN(C)C3 (stereo not given) | · | 0.0092 | -10 | -4.3* | 19 | · | 154* | 197
COc1ccc(OC)c(S(=O)(=O)N2CCCc3ccccc32)c1 | -1 | -0.049 | 13 | 0.51 | 26 | -27 | · | ·
O=C(CN1CCN(c2ccccn2)CC1)N1c2ccccc2Sc2ccc(C(F)(F)F)cc21 | -1 | -0.3 | -4 | -4* | -22 | 9 | 450* | 171
CCOCCCn1c(=S)[nH]c2cc(C(=O)NCCN(CC)CC)ccc2c1=O | -1 | 0.12 | 13 | -8.8* | 1 | 3 | 538 | 204
CCn1c(SCC(N)=O)nnc1-c1ccc2[nH]c(C)c(C)c2c1 | 0 | -2.5 | 7 | -0.88 | -3 | -16 | · | ·
OCc1nc2ccccc2n1C/C=C/c1ccccc1 | 0 | -1.1 | -5 | 1.1 | -7 | 14 | · | ·
Cc1nnc(SCC(=O)N2CCC(Cc3ccccc3)CC2)n(N)c1=O | -1 | -0.11 | 6 | -3* | 3 | -3 | 559 | 231
CNC(=O)c1cc(S(=O)(=O)N(C)C)ccc1Cl | -1 | 0.37 | -6 | -0.24 | 0 | · | · | ·
O=C(NC1CCCCC1)C1CCN(C(=O)NCc2ccccc2)CC1 | · | -0.21 | -2 | -1.4* | 30 | · | 671 | 215
O=C(NCCCN1CCCC1=O)c1cccc(C(F)(F)F)c1 | 0 | -0.19 | 8 | -0.029 | 2 | -22 | · | ·
Nn1c(-c2cccs2)nc2sc3c(c2c1=O)CCCC3 | 0 | -0.66 | 42 | -4.4* | 45 | 0 | 672 | 202
O=C(NC1CCCCC1)c1sc(=S)n2c1[nH]c(=O)c1ccccc12 | 0 | 2.6 | -11 | -1.8* | 5 | 14 | 529 | 243
Cc1noc(C)c1S(=O)(=O)Nc1ccc(C(=O)N2CCc3ccccc3C2)cc1 | 0 | -0.41 | 0 | -0.013 | -15 | -10 | · | ·
SMILES | S1P3 ag | M1 ag | SF-1 act | M1 antagonist | RORa activator | S1P1 ag-PAM | M1 antag confirm | mGluR4 antag
CC12CCC(C(=O)N3CCc4ccccc43)(CC1=O)C2(C)C (stereo not given) | -1 | -0.73 | 6 | 0.55 | -3 | 6 | · | ·
CS(=O)(=O)Nc1ccccc1C(=O)Nc1cccc(Cl)c1 | 0 | 1.6 | -1 | -2.5* | 1 | 18 | 627 | 187
Cc1cc(C)nc(NC2=NCCN2C(=O)Nc2ccc(Cl)c(Cl)c2)n1 | 0 | -0.73 | -2 | -4.1* | 6 | 18 | 475 | 217
COc1ccccc1CN1CCN(C(CC(C)C)c2nnnn2Cc2cccs2)CC1 (stereo not given) | 0 | -0.14 | -1 | -2* | 4 | -2 | 558* | 210
Cc1onc(-c2ccccc2Cl)c1C(=O)Nc1ccc(-c2nnc3n2CCCCC3)cc1 | 0 | 0.36 | 1 | -2.3* | -4 | 9 | 408* | 216
Cc1noc(C)c1CSc1nnc2scc(-c3ccc(Cl)cc3)n12 | 0 | 0.046 | 6 | -0.67 | -20 | -12 | · | ·
CCOC(=O)Cn1c(=O)c2c(nc(Br)n2Cc2ccccc2)n(C)c1=O | -1 | -0.19 | 0 | 0.38 | -16 | 11 | · | ·
O=C(COC(=O)CCC(=O)c1ccc2c(c1)OCCO2)NCc1ccc2c(c1)OCO2 | 0 | 1.9 | 12 | -0.00022 | -20 | -21 | · | ·
COc1ccc(-c2cc(C(F)(F)F)nc(SCCC(=O)N3CCOCC3)n2)cc1 | -1 | -0.67 | -8 | 1.5 | 24 | -22 | · | ·
CC1CCCN(C(=O)COC(=O)c2n[nH]c3ccccc23)C1 (stereo not given) | -2 | 0.16 | 37 | -9.6* | -2 | 5 | 670 | 241
C=CCN1C(=O)C2(c3ccccc31)C1CCCC=C1C(C#N)=C(N)C2(C#N)C#N (stereo not given) | 0 | -0.73 | -4 | 0.05 | 12 | 19 | · | ·
CSc1nc(NCc2ccco2)c2c3c(sc2n1)CN(C)CC3 | · | 1.7 | 2 | -2.8* | -10 | · | 711 | 250
Cc1ccc(OCc2nc(C#N)c(NCCCn3ccnc3)o2)cc1 | 0 | -0.066 | 5 | -1.5 | 3 | 14 | · | ·
OC(COc1ccc2c(c1)CCC2)Cn1cnc2ccccc21 (stereo not given) | -1 | · | 0 | · | 8 | · | · | ·
COc1c(C)cc(Br)cc1C(=O)Nc1ccc(N2CCN(S(C)(=O)=O)CC2)cc1 | -1 | 0.34 | -6 | -1.9* | 5 | · | 533 | 210

Source: PubChem BioAssay
